Screening data deposited in PubChem by several laboratories.
Fh CTSL1 inh: cathepsin L1 inhibition, PFM18AAP counter-screen; inhibition, % at 5.96 µM; recombinant F. hepatica cathepsin L1, Z-Leu-Arg-MCA fluorescence; actives 0.49% (n = 300,000);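 active means inhibition above the mean of all tested compounds plus 3 SD, set per screening campaign, cut at about 17% in these data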;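 further: 0% = plate median of test compound wells and 100% = 1 µM Z-Phe-Ala-diazomethylketone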
NadD block: blocks S. aureus nicotinate mononucleotide adenylyltransferase. purified NadD enzyme, colorimetric absorbance read-out. inhibition, % at 20 µM. actives 0.78% (n = 360,000). AID 602399; in the data active means inhibition above about 26%
Myeloid diff MLP: compounds promoting myeloid differentiation; ER-HoxA9 myeloid progenitors, lysozyme-GFP differentiation, flow cytometry; calls only at 10 µM; actives 1% (n = 360,000);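 active means normalized GFP-positive differentiation at or above the plate's own cutoff, the solvent-only control mean plus 3 SD; inconclusive means no clear call, values can overlap the other calls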;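 further: cells exposed to compound for four days before flow analysis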
HCV core dimer: HCV core protein dimerization inhibition; inhibition, % at 5 µM; TR-FRET GST/Flag-core106 dimerization, 1536-well; actives 0.33% (n = 300,000);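 active means inhibition above the mean of all tested compounds plus 3 SD, set per screening campaign, cut at about 45% in these data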
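Assay system: Tagged HCV core106 pair (GST and Flag) | Buffer or medium: KF-containing HEPES buffer, pH 7.45, DTT, CHAPS, BSA | Also added: Eu donor and XL665 acceptor anti-tag antibodies | Dosing: One concentration, 5 µM, in 0.5% DMSO | Timing: 4 h at 22.5 °C | Technique: TR-FRET 671 and 617 nm emission | Repeats: Singlicate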
PP5 inh: inhibitors of human protein phosphatase 5 (PP5) | AID 1987 | P53041 | actives 0.18% (n = 320,000) | purified PP5c, OMFP substrate fluorescence | inhibition, % at 6.7 µM;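 active means inhibition above the campaign's mean inhibition across all tested compounds plus 3 SD, cut at about 9.5% in these data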;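 further: 0% = DMSO only and 100% = 100 µM cantharidin control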
PP1 counter: PP1-alpha (human) inhibition in PP5 counter-screen; actives 0.9% (n = 320,000); inhibition, % at 6.7 µM; purified PP1alpha, OMFP fluorescence;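 active means inhibition above the mean inhibition of all tested compounds plus 3 SD, computed separately for each screening campaign, cut at about 15% in these data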
Target sequence (P62136 whole entry, looked up): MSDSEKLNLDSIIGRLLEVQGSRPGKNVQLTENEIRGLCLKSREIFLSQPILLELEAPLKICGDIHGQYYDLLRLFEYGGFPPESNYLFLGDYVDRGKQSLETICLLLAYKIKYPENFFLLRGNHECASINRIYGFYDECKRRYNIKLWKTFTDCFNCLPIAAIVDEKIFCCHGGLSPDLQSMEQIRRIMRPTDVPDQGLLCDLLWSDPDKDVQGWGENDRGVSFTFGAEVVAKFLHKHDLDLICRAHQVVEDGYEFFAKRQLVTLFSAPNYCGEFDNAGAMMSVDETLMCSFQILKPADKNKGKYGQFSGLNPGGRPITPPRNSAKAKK
PP1 confirm: human PP1 phosphatase inhibition, confirmation | shares compounds with PP1 counter | purified PP1alpha, OMFP substrate fluorescence | inhibition, % at 6.7 µM | actives 52% (n = 1,900) | AID 2358;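 active means mean PP1 inhibition above a set limit taken from the earlier primary screen, cut at about 15% in these data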
PP5 inh counter: inhibits human PP5 phosphatase in PP1 counter-screen. shares compounds with PP1 counter. inhibition, % at 6.7 µM. purified PP5c, OMFP fluorescence. actives 4% (n = 1,900);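 active means mean PP5 inhibition over triplicate wells above about 9.5% taken from the earlier PP1 screen, limit read from the data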
Numbers without * were called inactive; i = inactive; ? = inconclusive; / = no result shown; + = active, no number. In the library only some 3.1% were active in any assay of this set; here they are far more common.

SMILES | Fh CTSL1 inh | NadD block | Myeloid diff MLP | HCV core dimer | PP5 inh | PP1 counter | PP1 confirm | PP5 inh counter
Cc1ccccc1C(=O)N1CCc2cc(-c3nc(NC(=O)Cc4ccc5c(c4)OCO5)sc3C)ccc21 | 0.1 | 46.7* | i | 40.8 | 4.0 | 19.1* | 19.1* | 2.7
CN(C(=O)c1cccc(NC(=O)Cc2ccc(NC(=O)C3CCN(C(=O)C4CCCC4)CC3)cc2)c1)C1CCCCC1 | / | 6.7 | i | / | / | / | / | /
CCCCCCCCCCn1c2c(c(=N)c3c1CCC3)CCC2 | -1.1 | 11.9 | ? | 12.4 | 3.7 | 20.6* | 2.1 | -2.0
COc1ccc(-c2nnc(NC(=O)c3ccc(F)cc3)o2)cc1 | -3.4 | 3.4 | i | 5.5 | 3.5 | 24.4* | 25.1* | -2.5
O=C(O)CSc1c(Cl)c(=O)oc2ccc(Cl)cc12 | / | -3.1 | i | / | / | / | / | /
CN(CC(=O)Nc1ccc(Cl)c(Cl)c1)CC(=O)N1CCc2ccccc21 | / | -1.6 | i | / | / | / | / | /
O=C(COc1cccc(F)c1)Nc1nc(-c2ccccn2)cs1 | / | 3.7 | i | / | / | / | / | /
COc1cccc(/C=N/NC(=O)c2ccc(-c3ccccc3)cc2)c1O | 6.8 | 15.2 | ? | 16.8 | 1.8 | 22.0* | 24.8* | 2.0
COc1cccc(/C=N/NC(=O)c2[nH]c(C)c(C(=O)N/N=C/c3cccc(OC)c3O)c2C)c1O | 0.0 | 34.8* | i | 8.2 | 3.3 | 24.7* | 28.2* | -2.5
Cc1ccc(CSCC2Nc3ccc(C(=O)N4CCN(c5cccc(C)c5)C(C)C4)cc3NC2=O)cc1 (stereo not given) | 1.9 | / | / | 70.8* | 0.9 | 18.7* | 29.1* | -5.7
Cc1cc(Cl)ccc1Oc1ccc(C(N)=O)cc1[N+](=O)[O-] | 2.3 | 0.8 | i | -9.4 | 3.5 | 3.5 | / | /
Cc1cccc(NC(=O)CN2C(=O)N/C(=C/c3ccc(C)s3)C2=O)c1 | 0.4 | 7.9 | + | 21.9 | 0.7 | 20.6* | 6.1 | -5.7
Cc1ccc(NC(=O)CCN2CCOCC2)cc1C | / | -0.6 | i | / | / | / | / | /
Cc1ccc2nc(NC(=O)COC(=O)CSc3nc(C)cc(C)n3)sc2c1 | -5.2 | 3.7 | i | 2.5 | -0.4 | -1.6 | / | /
Cc1oc(-c2ccccc2)cc1C(=O)NCc1ccncc1 | -0.3 | 0.6 | i | 1.5 | 2.5 | -2.0 | / | /
O=C(CCN1C(=O)/C(=C\c2ccccc2F)SC1=S)Nc1ccc(C(=O)O)c(O)c1 | 3.3 | 15.9 | i | 25.7 | 4.4 | 20.2* | 19.5* | 2.1
COc1cccc(/C=N/Nc2cc(N3CCOCC3)ncn2)c1O | -0.6 | -3.1 | ? | -3.2 | 3.8 | 24.9* | 20.3* | -4.5
O=c1c(C=NCCCn2ccnc2)c(-c2ccccc2)[nH]n1-c1nc2ccccc2s1 | -1.4 | 17.1 | i | -4.6 | 4.6 | 29.1* | 2.2 | -1.2
CCCCCCCCCCCCCCCC[n+]1ccc(/C=N/O)cc1 | 4.4 | 19.6 | ? | -18.1 | 7.9 | 53.8* | 32.2* | 14.9*
Cc1ccc(NC(=O)C(OC(=O)c2ccc(C=O)cc2)c2ccccc2)cc1Cl (stereo not given) | -4.6 | 17.6 | i | 36.1 | 2.1 | 21.5* | 12.5 | -3.4
CCOc1ncccc1C(=O)Nc1cc(S(=O)(=O)N(CC)CC)ccc1N1CCOCC1 | / | -0.4 | i | / | / | / | / | /
CCCCCCCCCCCCCCCC[n+]1cccc(C(=O)N(CC)CC)c1 | 2.3 | 7.8 | i | -13.9 | 5.5 | 30.6* | -6.1 | 4.3
O=c1[nH]c(C2CCCN(S(=O)(=O)c3ccccc3)C2)nc2c1nnn2Cc1cccc(Cl)c1 (stereo not given) | 3.7 | 18.0 | i | 23.6 | 2.6 | 11.3 | / | /
Cc1cc(C)c(NC(=O)COC(=O)COc2ccc3c(C)cc(=O)oc3c2)c(Cl)c1 | / | -3.4 | i | / | -0.5 | -2.8 | / | /
O=C(NCCc1ccc(Cl)cc1)c1nnc(Cc2ccc(Cl)cc2)o1 | -1.4 | -1.5 | i | -11.8 | 2.0 | -2.9 | / | /
